L major viab: Leishmania major promastigote growth inhibition, primary screen | Leishmania major promastigotes, resazurin fluorescence viability | inhibition, % at 10 µM | 200,000 compounds, 9% hits; in the data active means inhibition above about 50%;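 further: promastigotes grown with compound for 44 hours at 28 °C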
Ba/F3 V617F tox: reduced viability of JAK2V617F-dependent Ba/F3 cells, primary screen, JAK2V617F inhibitor project, cell-based, Ba/F3 EpoR-JAK2V617F, luminescence; AID 1446, 2008; inhibition, % at 5.6 µM; 220,000 compounds, 1.1% hits; ATP luminescence;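 active means inhibition above the campaign mean plus 3 SD over all tested compounds, cut at about 24% in these data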;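 further: cytokine-independent growth of Ba/F3 cells driven by EpoR plus mutant JAK2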
APP transl inh: inhibitors of APP translation via 5'UTR reporter, primary screen, APP 5'UTR luciferase, SH-SY5Y cells; inhibition, % at 2 µM; AID 1285, 2008; SH-SY5Y APP 5'UTR-luciferase reporter, luminescence; 190,000 compounds, 0.82% hits;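 active means inhibition above a set limit, derived from the sample mean plus 3 SD, cut at about 45% in these data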
b-catenin transl: modulators of beta-catenin nuclear translocation, primary screen, imaging, HeLa cells, immunofluorescence, high-content. nuclear translocation activity, % at 5 µM. 190,000 compounds, 0.3% hits. AID 1665, 2009;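 active means nuclear translocation activity above 50% at 5 µM, with a well cell count of 50 or more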;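 further: per-cell ratio of nuclear to cytoplasmic median beta-catenin stain intensity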
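Test system: human HeLa cell line; Doses: 5 µM primary, 0.02–20 µM confirmation; Incubation: 24 h compound exposure, 37°C; Detection: beta-catenin immunofluorescence imaging with DAPI; Read-out: beta-catenin nuclear/cytoplasmic ratio, % activation.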
MT stabilizer: microtubule stabilizers in HeLa cells, primary screen, imaging, high-content imaging; HeLa tubulin immunostaining HCS, 24 h; share of cells brighter than vehicle mean+2SD; % tubulin-high responders, % at 10 µM; 200,000 compounds, 0.83% hits; AID 2205, 2009;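 active means plate Z-score above 3 for both tubulin-high and condensed-nucleus cell shares, with cell loss under 80%, at 10 µM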;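 further: anti alpha tubulin signal scored within the nucleus-defined area of each cell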
BaF3 tox: parental Ba/F3 cell viability inhibition, counter-screen for JAK2V617F inhibitor project, murine pro-B, CellTiter-Glo luminescence; 220,000 compounds, 1.1% hits; inhibition, % at 5.6 µM; CellTiter-Glo ATP luminescence; AID 1486, 2009;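 active means inhibition above a per-campaign cutoff, the mean inhibition of all tested compounds plus 3 SD, cut at about 27% in these data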
Each line names hits and unclear results; the compound was inactive in the other large screens. In the library only some 9.6% were active in any assay of this set; here they are far more common.

COc1ccc(/C=N/n2cc(-c3ccccc3)nc2N)cc1	none
O=C(NCc1ccccc1)c1ncn[nH]1	none (no result: L major viab, APP transl inh, MT stabilizer)
O=C(/C=C/c1ccco1)Nc1nc(-c2ccccc2)cs1	none
N/C(=N\OC(=O)Oc1ccccc1)c1ccc([N+](=O)[O-])cc1	none
Cc1ccc(NCc2nc3ccccc3n2C)cc1	none (no result: b-catenin transl)
COc1ccc(N/N=C/c2c(C(=O)O)ccc3ccccc23)cc1	Ba/F3 V617F tox 35, BaF3 tox 40 (no result: L major viab, APP transl inh, MT stabilizer)
CC(C)c1cc(NC(=O)c2ccccc2)cc(C(C)C)c1O	none
CN(C)C(=O)c1cn(-c2ccccc2)nc1-c1cc2ccccc2oc1=O	none
CC1C(c2ccccc2)N(C)C(c2ccccc2)C(C)C1(O)C#Cc1ccccc1 (configuration not stated)	L major viab 69
COc1ccccc1Nc1ncc(-c2cccs2)s1	b-catenin transl 107
CCN(CC)c1ccc(N=Nc2nn(C)c(C)c2[N+](=O)[O-])cc1	L major viab 53
CCC(=O)N1CCc2cc(S(=O)(=O)CCC(=O)Nc3ccc(C)c(F)c3)ccc21	none
CCC(C)(C)NC(=O)Cc1ccc(Cl)cc1	none
Cc1ccc(Cl)cc1NC(=S)N(Cc1ccccc1)Cc1cccnc1	L major viab 99
CN(C)CCCCOc1cccc(Br)c1	none
COc1ccc(-c2nc(=S)c3ccc4ccccc4c3[nH]2)cc1	none
Cc1ccc(Oc2ccc(NC(=O)CSc3n[nH]c(N)n3)cc2)cc1	L major viab 59 (no result: b-catenin transl)
Cc1ccc2nc(/C(C#N)=C/c3cn[nH]c3-c3ccc(F)cc3)[nH]c2c1	b-catenin transl 100, MT stabilizer 36
Cc1[nH]c2ccc(F)cc2c1CCN(Cc1ccncc1)C(=S)Nc1ccccc1	L major viab 74
O=C1CCCN1CCCNS(=O)(=O)c1ccc(F)cc1F	none (no result: L major viab, APP transl inh, MT stabilizer)
Cc1ccc(-c2cn(-c3ccc(OC(F)F)cc3)c3[n+]2CCCCC3)cc1	Ba/F3 V617F tox 78, BaF3 tox 73 (no result: L major viab, APP transl inh, MT stabilizer)
COc1ccc2oc(=O)c(-c3csc(Nc4cccc(O)c4)n3)cc2c1	L major viab 99
O=C(O)CCCNC(=O)CCCn1nnc2ccccc2c1=O	none (no result: L major viab, APP transl inh, MT stabilizer)
COc1ccc(S(=O)(=O)N(C)CC(=O)O)c2ccccc12	none
CCOC(=O)c1c(NC(=O)C[n+]2ccc(N(C)C)cc2)sc(C)c1C	L major viab 84, Ba/F3 V617F tox 29, BaF3 tox 35
CC(=O)Nc1ccc(S(=O)(=O)Oc2cccc(/C=N/N=C3/NC(=O)C(CC(=O)O)S3)c2)cc1 (configuration not stated)	none
c1ccc(Cc2noc(CN3CCN(CCOc4ccccc4)CC3)n2)cc1	L major viab 75.1
CCN(C(=S)NCCOC)c1cccc2ccccc12	Ba/F3 V617F tox 32, BaF3 tox 27
CN1CCN(S(=O)(=O)c2ccc(Sc3nnnn3-c3ccccc3)c([N+](=O)[O-])c2)CC1	L major viab 100
COc1ccc(OC)c(-c2csc(N3CCC(c4ccccc4)CC3)n2)c1	none
CCOC(=O)c1cnc2c(c(C)nn2C)c1Oc1ccccc1F	none (no result: L major viab, APP transl inh, MT stabilizer)
Cc1cc2nc(C3CCCN(C(=S)Nc4ccccc4C)C3)[nH]c2cc1C (configuration not stated)	none
CN(C)CC/C=C1/c2cc(F)ccc2CSc2ccc(F)cc21	L major viab 98.8
N#Cc1c(SCC(=O)Nc2nccs2)nc2c(c1-c1ccco1)CCCC2	none
CCC(NC(=O)c1ccccc1NC(=O)c1ccccc1)C(=O)O (configuration not stated)	L major viab 65
O=[N+]([O-])c1ccc(-c2ccc(/C=N/Nc3nc(NCc4ccccc4)nc(N4CCOCC4)n3)o2)cc1	none
Cc1c(C(=O)OCC(=O)N2CC(=O)Nc3ccccc32)oc2ccccc12	none
COc1cccc(NC(=O)CC2(CC(=O)O)CCCC2)c1	none
Cc1ccc(C)c(OCCn2cc(/C=C(\C#N)C(=O)NCc3ccco3)c3ccccc32)c1	L major viab 65 (no result: b-catenin transl)
COc1cc(CNc2ccc(C)c(C)c2)cc(OC)c1OC	b-catenin transl 107
CNS(=O)(=O)c1ccc(NS(=O)(=O)c2ccccc2F)cc1	none
COc1ccccc1C(c1nnnn1Cc1ccccc1)N1CCN(c2nc3ccccc3s2)CC1 (configuration not stated)	L major viab 91
CCCCn1c(CN2CCN(C)CC2)nc2ccccc21	L major viab 60.6
O=C(COC(=O)c1c2c(nc3ccccc13)CCCCC2)c1ccc(Cl)s1	L major viab 62
CC(=O)Nc1sc2c(c1-c1nc3ccccc3s1)CCN(C(C)C)C2	L major viab 100.2, Ba/F3 V617F tox 95.3, APP transl inh 69.8, BaF3 tox 72.9
CCCC(=O)Nc1sc(C)c(C)c1C#N	none
CCCCC(=O)NC(c1ccccc1Cl)c1c(O)ccc2ccccc12 (configuration not stated)	L major viab 99
COc1ccc(OC)c(S(=O)(=O)N2c3ccccc3CC2C)c1 (configuration not stated)	L major viab 100
CC(C)OC(=O)c1ccc(NC(=O)Cn2c(-c3nonc3N)nc3ccccc32)cc1	L major viab 50.6
CCOc1cc(/C=C(\C#N)C(=O)NCc2cccnc2)ccc1O	none
CCc1cc2c(=O)c(-c3nc(C)cs3)coc2cc1OC(C)C(=O)NCCO (configuration not stated)	none
CC1CCCN(CCOCCOc2ccc(Br)cc2Cl)C1 (configuration not stated)	L major viab 97
OCCC1CN(Cc2ccc3nonc3c2)CCN1Cc1ccsc1 (configuration not stated)	none
Cc1nc2cc(C(=O)N3c4ccccc4CC3C)ccc2s1 (configuration not stated)	MT stabilizer 26
COc1cc(CNC(C)(C)CO)cc(Br)c1OCc1ccccc1	L major viab 80
CCCCCCn1nc(C(=O)OCC(=O)NC2CCS(=O)(=O)C2)c2ccccc2c1=O (configuration not stated)	none
CCN(C(=O)CSc1nc2cc(Cl)ccc2c(=O)n1Cc1ccco1)C1CCS(=O)(=O)C1 (configuration not stated)	none
COc1ccc(NC(=S)NC2CCCCCC2)c(OC)c1	L major viab 77.0 (no result: b-catenin transl)
CCCCC[n+]1cccc2c3ccccc3ccc21	L major viab 100, Ba/F3 V617F tox 100, BaF3 tox 77
O=[N+]([O-])c1ccc(S(=O)(=O)CC(CN2CCOCC2)N2CCOCC2)cc1 (configuration not stated)	none
